The source made the active and inactive calls. The calls are words filed in the database; no cut-off is given here.

Data set [1] deals with T1, Bcl-2-like protein 1 (Homo sapiens, UniProt Q07817). The experiment in a line: Displacement of F-BakBH3 from Bcl-xL after 30 mins by fluorescence polarization assay. In a few lines: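 GST-Bcl-XL ΔTM (100 nM) preincubated with varying compound concentrations in PBS pH 7.4 for 10 min at room temperature. FITC-labelled Bak BH3 peptide (2.5 μL of 100 nM stock) then added. Polarization read at 480/535 nm after 30 min at room temperature. Wild-type and mutant Bak BH3 peptides served as plate controls. IC50 from sigmoidal dose-response fit; mean of three independent experiments ± SE.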
T1 sequence (Q07817 whole entry): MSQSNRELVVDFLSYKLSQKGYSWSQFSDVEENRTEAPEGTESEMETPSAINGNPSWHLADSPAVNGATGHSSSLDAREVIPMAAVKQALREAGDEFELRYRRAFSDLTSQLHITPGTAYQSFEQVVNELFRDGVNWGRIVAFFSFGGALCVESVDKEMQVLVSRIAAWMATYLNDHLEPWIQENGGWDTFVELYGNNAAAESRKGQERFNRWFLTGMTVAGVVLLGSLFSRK

Data set [2] relates to Mus musculus. The experiment in a line: Reduction of spleen weight in ip dosed human Bcl2 expressing B6 transgenic BALB/c mouse administered as single dose after 24 hrs. Format: functional, organism-based.
The target of data set [3] is Apoptosis regulator Bcl-2 (Homo sapiens, UniProt P10415). Briefly: Displacement of FITC-Bim BH3 peptide from Bcl-2 after 10 mins by fluorescence polarization assay.
Chain of Apoptosis regulator Bcl-2 (P10415 whole entry): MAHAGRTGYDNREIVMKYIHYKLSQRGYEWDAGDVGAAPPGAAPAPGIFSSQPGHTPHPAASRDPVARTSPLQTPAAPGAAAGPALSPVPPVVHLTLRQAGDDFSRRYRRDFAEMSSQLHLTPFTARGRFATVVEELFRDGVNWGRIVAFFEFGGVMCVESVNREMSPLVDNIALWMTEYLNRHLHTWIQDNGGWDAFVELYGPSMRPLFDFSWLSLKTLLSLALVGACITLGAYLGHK
Another data set concerns the target T2, Bcl-2-related protein A1 (Homo sapiens, UniProt Q16548).
T2 sequence (Q16548 whole entry): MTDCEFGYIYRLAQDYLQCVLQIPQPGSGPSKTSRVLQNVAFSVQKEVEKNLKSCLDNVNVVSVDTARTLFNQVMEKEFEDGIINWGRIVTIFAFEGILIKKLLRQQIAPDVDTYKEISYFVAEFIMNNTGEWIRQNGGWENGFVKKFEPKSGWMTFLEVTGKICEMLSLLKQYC
Briefly: Displacement of F-BakBH3 from Bfl-1 after 30 mins by fluorescence polarization assay.

Data set [4] concerns the target T1, Bcl-2-like protein 1. Briefly: Binding affinity Bcl-xL at 200 uM by one-dimensional 1H nuclear magnetic resonance spectroscopy.
The target of data set [5] is Induced myeloid leukemia cell differentiation protein Mcl-1 (Homo sapiens, UniProt Q07820). Briefly: Displacement of FITC-Bim BH3 peptide from Mcl-1 after 10 mins by fluorescence polarization assay.
Chain of Induced myeloid leukemia cell differentiation protein Mcl-1 (Q07820 whole entry): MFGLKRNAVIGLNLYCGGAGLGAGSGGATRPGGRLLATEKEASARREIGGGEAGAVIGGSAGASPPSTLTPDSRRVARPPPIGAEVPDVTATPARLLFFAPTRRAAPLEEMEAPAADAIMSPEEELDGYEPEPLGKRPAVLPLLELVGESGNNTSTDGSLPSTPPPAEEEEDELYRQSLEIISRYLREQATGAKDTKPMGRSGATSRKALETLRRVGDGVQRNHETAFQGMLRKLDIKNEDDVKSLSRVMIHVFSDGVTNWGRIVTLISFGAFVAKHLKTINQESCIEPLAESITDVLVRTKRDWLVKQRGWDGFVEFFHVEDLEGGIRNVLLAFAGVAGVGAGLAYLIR
Data set [6] can be described thus: Cytotoxicity against human RS4:11 cells expressing high level of Bcl-2 and Bcl-xL after 24 hrs by annexin V-FITC and propidium iodide staining. As to conditions: RS4-11, 24 h.
A short description of data set [7]: Cytotoxicity against human BP3 cells expressing high level of Bfl-1 and Mcl-1 after 24 hrs by annexin V-FITC and propidium iodide staining. The settings on record: BP3, 24 h.
For a further data set, the system named is NCI-H460. Briefly: Cytotoxicity against human H460 cells expressing high level of Bcl-2 after 72 hrs by ATP-LITE assay. Format: functional, cell-based. The settings on record: NCI-H460, 72 h. In a few lines: (§1)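 Cells seeded in […] or RPMI1640 with 5 mM L-glutamine, 5% FBS, penicillin/streptomycin; H460 and H1299 at 2000, PC3 at 3000 cells/well. Compounds in 0.1% DMSO final added 24 h after seeding into fresh 5% serum medium; viability by ATP-LITE luminescence after 72 h, normalised to DMSO-treated cells.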

A short description of data set [8]: Cytotoxicity against human H1299 cells expressing high level of Mcl-1 after 72 hrs by ATP-LITE assay. Format: functional, cell-based. As to conditions: NCI-H1299, 72 h. Put shortly: as §1
The test system of a further data set is PC-3. Briefly: Cytotoxicity against human PC3 cells expressing high level of Bcl-xL after 72 hrs by ATP-LITE assay. The data set is classed as functional, cell-based. As to conditions: PC-3, 72 h. In a few lines:
as §1

A short description of data set [9]: Metabolic stability of the compound in rat microsomes after 40 mins. Format: ADME, Microsome. The settings on record: read-out: Stability.
Data set [10] can be described thus: Metabolic stability of the compound in rat plasma after 40 mins. The settings on record: read-out: Stability. Format: ADME, cell-free.
Data set [11] has as its system Mus musculus. Briefly: Reduction of spleen weight in human Bcl2 expressing B6 transgenic BALB/c mouse at 60 umol/kg, ip administered as single dose after 24 hrs. Format: functional. Also noted: scale not given: the % may be the effect or the level left.
The test system of data set [12] is Mus musculus. Briefly: Toxicity in human Bcl2 expressing B6 transgenic BALB/c mouse up to 120 umol/kg, ip administered as single dose after 24 hrs. Format: organism-based. The settings on record: in vivo. Put shortly: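 B6 Bcl-2 transgenic Balb/c mice, age- and sex-matched, given one intraperitoneal dose (60 or 120 μmol/kg, also 30 μmol/kg) in ethanol:Cremophor EL:saline 10:10:80, 500 μL; survival and signs of toxicity observed over 24 h before sacrifice.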

Data set [13] is described as follows: Cytotoxicity against human RS4:11 cells expressing high level of Bcl-2 and Bcl-xL after 72 hrs by annexin V-FITC and propidium iodide staining. The data set is classed as functional, cell-based. The settings on record: RS4-11, 72 h.

In the case of `CCc1ccc(CCNC(=O)c2c(O)c(O)cc3c2C(=O)C(C)=C(C2=C(C)C(=O)c4c(cc(O)c(O)c4C(=O)NCCc4ccc(CC)cc4)C2=O)C3=O)cc1`, the IC50 on Bcl-2-like protein 1 [1] was found to be 240 nM; in data set [3], 210 nM; at Bcl-2-related protein A1, 1250 nM; in [5], 320 nM. Besides, the inhibition constant (Ki) stood at 160 nM on Bcl-2-like protein 1 [1], 140 nM in data set [3], 870 nM at Bcl-2-related protein A1 and 210 nM in [5]. Also, the Activity result in the data set with Mus musculus [2] is “Dose-dependent effect”. In addition, the outcome on Bcl-2-like protein 1 [4] was Active. Moreover, in data set [6], the EC50 was over 30000 nM.

With `CC1=C(C2=C(C)C(=O)c3c(cc(O)c(O)c3C(=O)NCc3cccc(C)c3)C2=O)C(=O)c2cc(O)c(O)c(C(=O)NCc3cccc(C)c3)c2C1=O`, the EC50 in [7] was 21600 nM; with NCI-H460, 6160 nM; in data set [8], over 30000 nM; in the data set on PC-3, 5440 nM; in data set [6], over 30000 nM. The Activity result in the data set with Mus musculus [2] was “Dose-dependent effect”. The result on Bcl-2-like protein 1 [4] was Active.

As for `CC1=C(C2=C(C)C(=O)c3c(cc(O)c(O)c3CCc3ccc(OC(F)(F)F)cc3)C2=O)C(=O)c2cc(O)c(O)c(CCc3ccc(OC(F)(F)F)cc3)c2C1=O`, the EC50 is 16100 nM in data set [7]; 1440 nM in the data set on NCI-H460; 2380 nM in [8]; 8990 nM with PC-3; 7320 nM in [6]. For the same compound, the Activity entry in the data set with Mus musculus [2] was “Dose-dependent effect”. Also, the outcome at Bcl-2-like protein 1 [4] was Active.

`CC1=C(C2=C(C)C(=O)c3c(cc(O)c(O)c3CC(C)C)C2=O)C(=O)c2cc(O)c(O)c(CC(C)C)c2C1=O`: the Ki on Bcl-2-like protein 1 [1] is 370 nM; in [3], 170 nM; on Bcl-2-related protein A1 it was 930 nM; in [5], 310 nM. The remaining at 40 min in data set [9] worked out at 69%; in data set [10], 98%. Also, the figures for the Activity result in the data set with Mus musculus [2], in the data set with Mus musculus [11] and in the data set with Mus musculus [12] were “Dose-dependent effect”, over 30% and “Non-toxic”, respectively. Also, the outcome on Bcl-2-like protein 1 [4] was Active.

Turning to `CC1=C(C2=C(C)C(=O)c3c(cc(O)c(O)c3CCCc3ccc(F)cc3)C2=O)C(=O)c2cc(O)c(O)c(CCCc3ccc(F)cc3)c2C1=O`, the 50% effective concentration (EC50) in data set [7] stood at 14600 nM; in the data set with NCI-H460, 1480 nM; in [8], 1910 nM; in the data set with PC-3 it was 2620 nM; in data set [6], 11200 nM. The Activity entry in the data set on Mus musculus [2] was “Dose-dependent effect”. Also, the result at Bcl-2-like protein 1 [4] was Active.

On to `CC1=C(C2=C(C)C(=O)c3c(cc(O)c(O)c3C(=O)Cc3ccccc3)C2=O)C(=O)c2cc(O)c(O)c(C(=O)Cc3ccccc3)c2C1=O`, for which the half-maximal effective concentration (EC50) in data set [13] is over 30000 nM; in data set [7] it was 9580 nM; with NCI-H460, 7380 nM; in [8] it was over 30000 nM; in the data set with PC-3, 5440 nM. Moreover, the IC50 on Bcl-2-like protein 1 [1] was 340 nM; in data set [3] it was 220 nM; at Bcl-2-related protein A1, 690 nM; in data set [5], 350 nM. Further, the Ki on Bcl-2-like protein 1 [1] was 240 nM; in data set [3] it was 150 nM; at Bcl-2-related protein A1, 460 nM; in data set [5] it was 230 nM. Moreover, the Activity result with Mus musculus [2] is “Dose-dependent effect”. Also, the result on Bcl-2-like protein 1 [4] was Active.

On to `CC1=C(C2=C(C)C(=O)c3c(cc(O)c(O)c3Cc3ccc(-c4ccccc4)cc3)C2=O)C(=O)c2cc(O)c(O)c(Cc3ccc(-c4ccccc4)cc3)c2C1=O`, for which the concentration giving a half-maximal response (EC50) in [7] amounted to 810 nM; in the data set on NCI-H460, 980 nM; in data set [8] it was 10300 nM; in the data set on PC-3, 2970 nM; in data set [6] it was 1740 nM. In addition, the Activity result in the data set on Mus musculus [2] was “Dose-dependent effect”. Also, the outcome at Bcl-2-like protein 1 [4] was Active.

With `CC1=C(C2=C(C)C(=O)c3c(cc(O)c(O)c3CCCc3ccccc3)C2=O)C(=O)c2cc(O)c(O)c(CCCc3ccccc3)c2C1=O`, the EC50 came out at 3830 nM in data set [13], 920 nM with NCI-H460, 1530 nM in data set [8] and 1300 nM in the data set on PC-3. The half-maximal inhibitory concentration (IC50) was found to be 1440 nM on Bcl-2-like protein 1 [1], 2170 nM in [3], 5270 nM at Bcl-2-related protein A1 and 670 nM in data set [5]. In addition, the Ki at Bcl-2-like protein 1 [1] was found to be 960 nM; in [3], 1450 nM; at Bcl-2-related protein A1, 3530 nM; in data set [5], 450 nM. In addition, the remaining at 40 min in data set [9] is 88%; in data set [10] it was 87%. For the same compound, the Activity result with Mus musculus [2] is “Dose-dependent effect”. Also, the result on Bcl-2-like protein 1 [4] was Active.

As for `CC1=C(C2=C(C)C(=O)c3c(cc(O)c(O)c3CCc3ccccc3)C2=O)C(=O)c2cc(O)c(O)c(CCc3ccccc3)c2C1=O`, the EC50 in data set [13] amounted to 4750 nM; in data set [7], 8720 nM; with NCI-H460, 1040 nM; in [8], 850 nM; with PC-3, 1400 nM. Besides, the IC50 was 1790 nM at Bcl-2-like protein 1 [1], 2570 nM in data set [3], 9720 nM at Bcl-2-related protein A1 and 1290 nM in data set [5]. Also, the Ki at Bcl-2-like protein 1 [1] is 1200 nM; in data set [3] it was 1730 nM; on Bcl-2-related protein A1 it was 6470 nM; in [5], 870 nM. Also, the remaining at 40 min in data set [9] was determined as 89%; in data set [10], 81%. Besides, in the data set on Mus musculus [2], the Activity entry was “Dose-dependent effect”. The outcome on Bcl-2-like protein 1 [4] was Active.

As to `CC1=C(C2=C(C)C(=O)c3c(cc(O)c(O)c3CCC(C)(C)c3ccccc3)C2=O)C(=O)c2cc(O)c(O)c(CCC(C)(C)c3ccccc3)c2C1=O`, the EC50 in data set [7] was 30000 nM; with NCI-H460, 1620 nM; in data set [8], 2160 nM; with PC-3 it was 2000 nM; in [6] it was 15000 nM. Also, in the data set with Mus musculus [2], the Activity entry is “Dose-dependent effect”. Besides, the result on Bcl-2-like protein 1 [4] was Active.

Take `CC1=C(C2=C(C)C(=O)c3c(cc(O)c(O)c3CCC3CCCCC3)C2=O)C(=O)c2cc(O)c(O)c(CCC3CCCCC3)c2C1=O`: the values for the IC50 (at Bcl-2-like protein 1 [1]; in [3]; in data set [5]) were 12700 nM, 6730 nM and 5900 nM, respectively. The results for the inhibition constant (Ki) (at Bcl-2-like protein 1 [1]; in data set [3]; in data set [5]) were 8400 nM, 4470 nM and 3930 nM, respectively. Also, the remaining at 40 min amounted to 98% in data set [9] and 74% in data set [10]. The 50% effective concentration (EC50) in data set [7] was found to be 15600 nM; in the data set on NCI-H460 it was 2200 nM; in data set [8], 1320 nM; in the data set with PC-3 it was 2400 nM; in data set [6] it was 15700 nM. Moreover, the Activity result was “Dose-dependent effect” with Mus musculus [2] and “Non-toxic” with Mus musculus [12]. The outcome on Bcl-2-like protein 1 [4] was Active.

Consider `CC1=C(C2=C(C)C(=O)c3c(cc(O)c(O)c3CC3CCCC3)C2=O)C(=O)c2cc(O)c(O)c(CC3CCCC3)c2C1=O`, for which the results for the half-maximal inhibitory concentration (IC50) (on Bcl-2-like protein 1 [1]; in [3]; in [5]) were 2990 nM, 2270 nM and 3080 nM, respectively. The Ki at Bcl-2-like protein 1 [1] is 2000 nM; in data set [3], 1530 nM; in [5], 2070 nM. Further, the 50% effective concentration (EC50) in data set [7] was 12800 nM; in the data set on NCI-H460, 700 nM; in data set [8] it was 2320 nM; in the data set with PC-3, 5500 nM; in [6], 9830 nM. Also, the Activity result in the data set on Mus musculus [2] was “Dose-dependent effect”. Besides, the result on Bcl-2-like protein 1 [4] was Active.

These data come from ChEMBL document CHEMBL1269007, “Synthesis and biological evaluation of Apogossypolone derivatives as pan-active inhibitors of antiapoptotic B-cell lymphoma/leukemia-2 (Bcl-2) family proteins” (J Med Chem, 2010).
